Measured values taken from ChEMBL document CHEMBL3091382, “The chemical synthesis and cytotoxicity of new sulfur analogues of 2-methoxy-lysophosphatidylcholine” (Bioorg Med Chem Lett, 2013).

What was measured:
[1] = Cytotoxicity against mouse betaTC3 cells assessed as cell viability at 25 uM after 48 hrs by MTT assay relative to control; assay type: cell-based, Beta-TC3; details: read-out: Activity
Procedure, shortened: (§1)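 βTC-3 insulinoma cells seeded at 10,000 per well and cultured 24 and 48 h before exposure to natural LPC species or 2-methoxy sulfur analogues at 10 or 25 µM. Incubation for 24 or 48 h. Viability measured by MTT colorimetric assay and expressed as % of untreated cells, mean ± SD of four independent experimental repeats.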

[2] = Cytotoxicity against mouse betaTC3 cells assessed as cell viability at 10 uM after 24 hrs by MTT assay relative to control; assay type: cell-based, Beta-TC3; details: read-out: Activity; procedure, shortened: as §1
[3] = Cytotoxicity against mouse betaTC3 cells assessed as cell viability at 25 uM after 24 hrs by MTT assay relative to control; assay type: cell-based, Beta-TC3; details: read-out: Activity; procedure, shortened: as §1
[4] = Cytotoxicity against mouse betaTC3 cells assessed as cellular membrane damage at 10 uM after 24 hrs by LDH release assay; assay type: cell-based; details: beta-tc3, 24 h
Procedure, shortened: (§2)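 βTC-3 insulinoma cells seeded at 10,000 per well and cultured 24 or 48 h, then exposed to compound for 24 h. LDH in the medium measured as a marker of membrane damage. Release expressed as percentage of that from cells given methanol alone. Mean ± SD, n = 4; significance taken at p < 0.05.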

[5] = Cytotoxicity against mouse betaTC3 cells assessed as cellular membrane damage at 25 uM after 24 hrs by LDH release assay; assay type: cell-based; details: beta-tc3, 24 h; procedure, shortened: as §2
[6] = Cytotoxicity against mouse betaTC3 cells assessed as cell viability at 10 uM after 48 hrs by MTT assay relative to control; assay type: cell-based, Beta-TC3; details: read-out: Activity; procedure, shortened: as §1

SMILES	viability at 48 h, 25 µM [1] [%]	viability at 24 h, 10 µM [2] [%]	viability at 24 h, 25 µM [3] [%]	Activity [4]	Activity [5] [%]	viability at 48 h, 10 µM [6] [%]
CCCCCCCCCCCCCCCC(=O)OC[C@@H](O)COP(=O)([O-])OCC[N+](C)(C)C	20.1	73.1	29.7	Toxic	16.8	59.8
CCCCCCCCCCCCCCCCCC(=O)OC[C@@H](O)COP(=O)([O-])OCC[N+](C)(C)C	29.5	88.8	38.7	Toxic		59.3
CCCCCCCC/C=C\CCCCCCCC(=O)OC[C@@H](O)COP(=O)([O-])OCC[N+](C)(C)C	68.5	130	81.1		9.04	93.4
CCCCCCCCCCCCCC(=O)OCC(COP(=O)([S-])OCC[N+](C)(C)C)OC (mixture of isomers)	41.1	112	73.7			101
CCCCCCCCCCCCCCCCCC(=O)OCC(COP(=O)([S-])OCC[N+](C)(C)C)OC (mixture of isomers)	50.9	90.3	82.9			61.4
CCCCCCCCCCCC(=O)OCC(COP(=O)([S-])OCC[N+](C)(C)C)OC (racemic)	71.1	90.2	90.7			106
CCCCCCCCCCCCCCCC(=O)OCC(COP(=O)([S-])OCC[N+](C)(C)C)OC (racemic)	44.2	105	60.4			87.7
CCCCCCCC/C=C\CCCCCCCC(=O)OCC(COP(=O)([S-])OCC[N+](C)(C)C)OC (racemic)	133	121	144			92.4
CCCCCCCCCCCC(=O)OCC(COP(=S)([S-])OCC[N+](C)(C)C)OC (racemic)	41.8	87.1	83.7			98.2
CCCCCCCCCCCCCC(=O)OCC(COP(=S)([S-])OCC[N+](C)(C)C)OC (racemic)	35.8	104	64.7			87.9
CCCCCCCCCCCCCCCC(=O)OCC(COP(=S)([S-])OCC[N+](C)(C)C)OC (racemic)	37.4	112	58.7			100
CCCCCCCCCCCCCCCCCC(=O)OCC(COP(=S)([S-])OCC[N+](C)(C)C)OC (racemic)	38.9	85.8	63.1			96.8
CCCCCCCC/C=C\CCCCCCCC(=O)OCC(COP(=S)([S-])OCC[N+](C)(C)C)OC (racemic)	112	90.5	111			95.9
CCCCCCCCCCCC(=O)OC[C@@H](O)COP(=O)([O-])OCC[N+](C)(C)C [LYSOPHOSPHATIDYLCHOLINE]	67.1	106	83		16.8	86.1
CCCCCCCCCCCCCC(=O)OC[C@@H](O)COP(=O)([O-])OCC[N+](C)(C)C [LYSOPHOSPHATIDYLCHOLINE]	7.5	75.5	26.3	Toxic		53.1
